Results from ChEMBL document CHEMBL1811853, “Design and evaluation of 3-aminopyrazolopyridinone kinase inhibitors inspired by the natural product indirubin” (Bioorg Med Chem, 2011).
≈ marks a conversion by molar mass, not a printed value.

Experiments:
[1] = Aqueous solubility of the compound by HPLC analysis; type: physicochemical; conditions: water
In short: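 Solubility determined by HPLC measurement of the concentration in saturated aqueous solutions of the compounds.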

[2] = biological target: MAP kinase-activated protein kinase 2 (Homo sapiens, UniProt P49137); assay: Inhibition of MAPKAPK2 at 30 uM by microfluidic mobility shift assay
In short: (§1)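 Single-concentration screen, singlicate, 30 uM final (diluted from 1 mM DMSO solutions), fluorescently tagged peptide substrate appropriate to each kinase, ATP at apparent Km for each protein. Phosphorylated and unphosphorylated peptides separated electrophoretically; conversion is the phosphorylated peak area over the sum of both peaks. No-inhibitor and no-ATP controls; H89 reference on each plate.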

[3] = biological target: T1, Aurora kinase A (Homo sapiens) (UniProt O14965); assay: Inhibition of AurA at 30 uM by microfluidic mobility shift assay; in short: as §1
T1 sequence (whole entry): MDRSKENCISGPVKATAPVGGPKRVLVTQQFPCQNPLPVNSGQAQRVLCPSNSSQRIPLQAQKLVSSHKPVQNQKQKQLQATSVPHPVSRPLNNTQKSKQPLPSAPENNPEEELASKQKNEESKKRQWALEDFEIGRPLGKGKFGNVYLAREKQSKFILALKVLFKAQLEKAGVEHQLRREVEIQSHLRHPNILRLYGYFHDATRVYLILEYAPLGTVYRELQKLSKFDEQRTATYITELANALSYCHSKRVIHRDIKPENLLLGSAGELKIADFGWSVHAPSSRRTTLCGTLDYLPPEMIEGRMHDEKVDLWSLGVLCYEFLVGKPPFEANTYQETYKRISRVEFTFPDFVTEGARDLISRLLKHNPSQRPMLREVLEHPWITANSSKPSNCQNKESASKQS

[4] = biological target: T2, Protein kinase C zeta type (Homo sapiens) (UniProt Q05513); assay: Inhibition of PKCz at 30 uM by microfluidic mobility shift assay; in short: as §1
T2 sequence (whole entry): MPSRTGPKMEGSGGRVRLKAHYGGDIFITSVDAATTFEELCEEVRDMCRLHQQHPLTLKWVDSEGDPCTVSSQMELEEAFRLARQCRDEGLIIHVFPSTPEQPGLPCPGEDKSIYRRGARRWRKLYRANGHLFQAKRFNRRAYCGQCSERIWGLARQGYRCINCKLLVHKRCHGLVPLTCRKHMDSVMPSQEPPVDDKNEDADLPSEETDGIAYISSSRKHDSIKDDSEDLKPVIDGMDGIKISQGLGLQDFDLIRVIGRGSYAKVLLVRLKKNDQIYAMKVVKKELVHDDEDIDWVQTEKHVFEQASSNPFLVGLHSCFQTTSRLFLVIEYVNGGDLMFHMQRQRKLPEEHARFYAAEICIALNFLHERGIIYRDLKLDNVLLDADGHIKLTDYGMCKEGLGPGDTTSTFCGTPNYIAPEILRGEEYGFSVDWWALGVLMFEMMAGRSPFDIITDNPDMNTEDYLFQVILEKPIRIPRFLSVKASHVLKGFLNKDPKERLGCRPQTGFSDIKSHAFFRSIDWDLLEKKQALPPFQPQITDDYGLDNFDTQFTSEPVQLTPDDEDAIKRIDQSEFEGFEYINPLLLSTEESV

[5] = biological target: Ribosomal protein S6 kinase alpha-1 (Homo sapiens) (UniProt Q15418); assay: Inhibition of RSK1 at 30 uM by microfluidic mobility shift assay; in short: as §1
[6] = biological target: T3, MAP kinase-activated protein kinase 5 (Homo sapiens) (UniProt Q8IW41); assay: Inhibition of PRAK1 at 30 uM by microfluidic mobility shift assay; in short: as §1
T3 sequence (whole entry): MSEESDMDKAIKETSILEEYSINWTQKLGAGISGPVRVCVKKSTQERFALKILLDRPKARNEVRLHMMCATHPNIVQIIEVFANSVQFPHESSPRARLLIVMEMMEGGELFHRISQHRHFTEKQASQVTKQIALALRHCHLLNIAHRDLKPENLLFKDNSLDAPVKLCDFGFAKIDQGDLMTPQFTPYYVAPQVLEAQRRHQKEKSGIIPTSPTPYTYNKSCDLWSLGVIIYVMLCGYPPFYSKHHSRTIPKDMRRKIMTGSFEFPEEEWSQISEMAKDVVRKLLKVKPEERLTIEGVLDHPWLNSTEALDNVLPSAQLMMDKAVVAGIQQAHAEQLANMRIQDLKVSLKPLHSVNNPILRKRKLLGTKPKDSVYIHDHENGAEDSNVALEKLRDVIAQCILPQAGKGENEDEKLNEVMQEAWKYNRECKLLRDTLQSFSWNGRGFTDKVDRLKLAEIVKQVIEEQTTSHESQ

[7] = biological target: Mitogen-activated protein kinase 3 (Homo sapiens) (UniProt P27361); assay: Inhibition of ERK1 at 30 uM by microfluidic mobility shift assay; in short: as §1
[8] = biological target: T4, Serine/threonine-protein kinase Chk1 (Homo sapiens) (UniProt O14757); assay: Inhibition of CHK1 at 30 uM by microfluidic mobility shift assay; in short: as §1
T4 sequence (whole entry): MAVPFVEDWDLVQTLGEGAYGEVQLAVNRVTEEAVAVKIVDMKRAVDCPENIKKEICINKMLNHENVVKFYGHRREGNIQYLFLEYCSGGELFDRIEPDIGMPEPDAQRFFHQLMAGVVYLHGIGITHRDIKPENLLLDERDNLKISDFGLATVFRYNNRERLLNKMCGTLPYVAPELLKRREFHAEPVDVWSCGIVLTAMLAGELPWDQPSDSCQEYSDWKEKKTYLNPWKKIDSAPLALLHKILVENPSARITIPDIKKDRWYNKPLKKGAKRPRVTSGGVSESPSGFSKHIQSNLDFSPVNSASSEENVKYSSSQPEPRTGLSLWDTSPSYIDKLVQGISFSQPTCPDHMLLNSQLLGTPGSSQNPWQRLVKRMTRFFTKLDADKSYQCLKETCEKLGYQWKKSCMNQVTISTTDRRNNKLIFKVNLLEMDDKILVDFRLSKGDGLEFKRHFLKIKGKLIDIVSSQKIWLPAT

[9] = biological target: Tyrosine-protein kinase ABL1 (Homo sapiens, UniProt P00519); assay: Inhibition of ABL at 30 uM by microfluidic mobility shift assay; in short: as §1
[10] = biological target: Tyrosine-protein kinase Fyn (Homo sapiens, UniProt P06241); assay: Inhibition of FYN at 30 uM by microfluidic mobility shift assay; in short: as §1
[11] = biological target: Tyrosine-protein kinase Lyn (Homo sapiens, UniProt P07948); assay: Inhibition of LYN at 30 uM by microfluidic mobility shift assay; in short: as §1
[12] = biological target: Serine/threonine-protein kinase Chk2 (Homo sapiens, UniProt O96017); assay: Inhibition of CHK2 at 30 uM by microfluidic mobility shift assay; in short: as §1
[13] = biological target: Tyrosine-protein kinase Lck (Homo sapiens, UniProt P06239); assay: Inhibition of LCK at 30 uM by microfluidic mobility shift assay; in short: as §1
[14] = biological target: Proto-oncogene tyrosine-protein kinase Src (Homo sapiens, UniProt P12931); assay: Inhibition of SRC at 30 uM by microfluidic mobility shift assay; in short: as §1
[15] = biological target: Glycogen synthase kinase-3 beta (Homo sapiens) (UniProt P49841); assay: Inhibition of GSK3B at 30 uM by microfluidic mobility shift assay; in short: as §1
[16] = biological target: Mitogen-activated protein kinase 1 (Homo sapiens) (UniProt P28482); assay: Inhibition of ERK2 at 30 uM by microfluidic mobility shift assay; in short: as §1
[17] = Inhibition of PKA at 30 uM by microfluidic mobility shift assay; in short: as §1
[18] = biological target: RAC-beta serine/threonine-protein kinase (Homo sapiens) (UniProt P31751); assay: Inhibition of AKT2 at 30 uM by microfluidic mobility shift assay; in short: as §1
[19] = biological target: Insulin receptor (Homo sapiens) (UniProt P06213); assay: Inhibition of INSR at 30 uM by microfluidic mobility shift assay; in short: as §1
[20] = biological target: Mitogen-activated protein kinase 14 (Homo sapiens, UniProt Q16539); assay: Inhibition of p38alpha at 30 uM by microfluidic mobility shift assay; in short: as §1
[21] = biological target: RAC-alpha serine/threonine-protein kinase (Homo sapiens) (UniProt P31749); assay: Inhibition of AKT1 at 30 uM by microfluidic mobility shift assay; in short: as §1
[22] = biological target: Ribosomal protein S6 kinase alpha-5 (Homo sapiens) (UniProt O75582); assay: Inhibition of MSK1 at 30 uM by microfluidic mobility shift assay; in short: as §1
[23] = biological target: T5, Serine/threonine-protein kinase D2 (Homo sapiens) (UniProt Q9BZL6); assay: Inhibition of PKD2 at 30 uM by microfluidic mobility shift assay; in short: as §1
T5 sequence (whole entry): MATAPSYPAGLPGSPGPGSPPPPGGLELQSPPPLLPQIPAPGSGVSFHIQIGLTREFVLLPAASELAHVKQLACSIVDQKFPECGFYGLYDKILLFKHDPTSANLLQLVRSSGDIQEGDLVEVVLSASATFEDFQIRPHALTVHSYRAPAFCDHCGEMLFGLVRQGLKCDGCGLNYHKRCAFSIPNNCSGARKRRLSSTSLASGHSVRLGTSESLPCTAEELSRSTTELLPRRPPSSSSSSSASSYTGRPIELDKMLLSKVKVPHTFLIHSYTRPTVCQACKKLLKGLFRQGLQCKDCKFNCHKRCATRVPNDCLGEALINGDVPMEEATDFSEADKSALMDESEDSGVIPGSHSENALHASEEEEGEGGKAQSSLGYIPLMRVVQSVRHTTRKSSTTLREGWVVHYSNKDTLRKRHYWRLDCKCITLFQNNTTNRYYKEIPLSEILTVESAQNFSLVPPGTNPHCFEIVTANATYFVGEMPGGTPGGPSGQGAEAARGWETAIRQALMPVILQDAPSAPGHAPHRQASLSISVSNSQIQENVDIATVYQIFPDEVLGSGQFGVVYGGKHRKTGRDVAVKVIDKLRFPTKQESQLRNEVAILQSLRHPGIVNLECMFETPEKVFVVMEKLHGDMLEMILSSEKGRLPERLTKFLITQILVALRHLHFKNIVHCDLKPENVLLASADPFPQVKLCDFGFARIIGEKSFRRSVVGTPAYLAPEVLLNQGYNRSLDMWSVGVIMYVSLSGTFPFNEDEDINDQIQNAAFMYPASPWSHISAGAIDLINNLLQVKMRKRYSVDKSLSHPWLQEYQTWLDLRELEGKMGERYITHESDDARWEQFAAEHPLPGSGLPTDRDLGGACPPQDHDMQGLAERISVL

Chain of Tyrosine-protein kinase Fyn (P06241 2-537 limits assumed): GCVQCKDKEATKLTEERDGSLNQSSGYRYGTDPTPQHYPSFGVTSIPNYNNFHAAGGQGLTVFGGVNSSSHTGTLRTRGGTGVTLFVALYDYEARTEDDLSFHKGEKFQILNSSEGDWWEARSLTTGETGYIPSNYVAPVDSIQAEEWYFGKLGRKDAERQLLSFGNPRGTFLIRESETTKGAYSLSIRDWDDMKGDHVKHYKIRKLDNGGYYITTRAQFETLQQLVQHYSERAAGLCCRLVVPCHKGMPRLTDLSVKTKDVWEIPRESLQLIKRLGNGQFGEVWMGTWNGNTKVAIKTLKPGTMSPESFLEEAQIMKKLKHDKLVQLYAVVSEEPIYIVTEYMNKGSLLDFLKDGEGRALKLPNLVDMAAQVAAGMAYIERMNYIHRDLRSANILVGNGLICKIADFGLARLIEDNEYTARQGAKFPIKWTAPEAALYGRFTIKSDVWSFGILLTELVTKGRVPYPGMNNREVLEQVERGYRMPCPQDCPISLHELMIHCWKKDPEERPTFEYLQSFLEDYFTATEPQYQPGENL
Chain of Mitogen-activated protein kinase 1 (Homo sapiens) (P28482 whole entry): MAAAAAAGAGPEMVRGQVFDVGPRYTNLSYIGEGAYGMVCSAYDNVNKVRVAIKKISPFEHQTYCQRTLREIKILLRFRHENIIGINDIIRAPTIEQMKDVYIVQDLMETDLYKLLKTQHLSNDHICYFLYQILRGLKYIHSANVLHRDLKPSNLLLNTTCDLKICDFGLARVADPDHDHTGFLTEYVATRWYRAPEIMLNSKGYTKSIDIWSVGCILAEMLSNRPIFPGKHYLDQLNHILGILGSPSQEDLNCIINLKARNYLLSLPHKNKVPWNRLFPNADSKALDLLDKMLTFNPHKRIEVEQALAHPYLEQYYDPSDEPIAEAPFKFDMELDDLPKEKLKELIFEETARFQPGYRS
Chain of Tyrosine-protein kinase Lyn (P07948 2-512 limits assumed): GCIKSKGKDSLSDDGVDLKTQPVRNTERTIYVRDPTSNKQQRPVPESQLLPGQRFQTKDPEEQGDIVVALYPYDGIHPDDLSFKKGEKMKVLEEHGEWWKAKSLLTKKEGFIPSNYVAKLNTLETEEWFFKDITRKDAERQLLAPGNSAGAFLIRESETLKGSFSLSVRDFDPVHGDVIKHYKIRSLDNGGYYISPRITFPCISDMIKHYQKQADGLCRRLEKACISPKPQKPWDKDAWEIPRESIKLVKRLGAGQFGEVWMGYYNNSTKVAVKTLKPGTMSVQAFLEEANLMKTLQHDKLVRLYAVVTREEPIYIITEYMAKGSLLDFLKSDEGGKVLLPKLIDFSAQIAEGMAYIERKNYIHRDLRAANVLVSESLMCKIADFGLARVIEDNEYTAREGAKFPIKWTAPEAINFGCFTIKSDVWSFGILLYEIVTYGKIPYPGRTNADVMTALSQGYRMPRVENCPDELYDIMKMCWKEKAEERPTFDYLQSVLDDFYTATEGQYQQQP
Chain of MAP kinase-activated protein kinase 2 (P49137 whole entry, looked up): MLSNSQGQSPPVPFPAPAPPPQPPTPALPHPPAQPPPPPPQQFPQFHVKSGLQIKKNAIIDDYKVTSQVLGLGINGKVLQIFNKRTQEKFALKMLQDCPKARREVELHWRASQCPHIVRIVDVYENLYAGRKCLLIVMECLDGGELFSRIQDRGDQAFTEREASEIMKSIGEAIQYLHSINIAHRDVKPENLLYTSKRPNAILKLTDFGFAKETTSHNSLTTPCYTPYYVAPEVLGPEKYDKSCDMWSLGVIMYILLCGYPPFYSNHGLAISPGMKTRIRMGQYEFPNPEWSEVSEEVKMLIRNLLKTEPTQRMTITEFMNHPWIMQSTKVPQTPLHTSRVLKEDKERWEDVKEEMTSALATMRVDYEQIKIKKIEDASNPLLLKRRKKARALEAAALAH
Chain of Serine/threonine-protein kinase Chk2 (O96017 whole entry): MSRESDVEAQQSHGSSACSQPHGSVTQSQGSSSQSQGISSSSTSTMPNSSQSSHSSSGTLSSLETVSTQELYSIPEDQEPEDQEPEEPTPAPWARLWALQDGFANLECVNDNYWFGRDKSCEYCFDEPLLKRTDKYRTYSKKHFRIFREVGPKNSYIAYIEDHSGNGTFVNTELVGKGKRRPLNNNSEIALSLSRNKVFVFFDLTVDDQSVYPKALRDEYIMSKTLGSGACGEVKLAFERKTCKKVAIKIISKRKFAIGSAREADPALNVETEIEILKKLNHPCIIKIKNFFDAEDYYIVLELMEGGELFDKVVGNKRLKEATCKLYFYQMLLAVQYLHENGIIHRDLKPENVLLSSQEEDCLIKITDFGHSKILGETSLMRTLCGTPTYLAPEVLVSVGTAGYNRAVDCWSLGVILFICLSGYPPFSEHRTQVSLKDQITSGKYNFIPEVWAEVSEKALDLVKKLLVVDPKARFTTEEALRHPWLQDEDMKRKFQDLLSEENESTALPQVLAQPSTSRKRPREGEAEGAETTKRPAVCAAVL
Chain of Mitogen-activated protein kinase 14 (Q16539 whole entry): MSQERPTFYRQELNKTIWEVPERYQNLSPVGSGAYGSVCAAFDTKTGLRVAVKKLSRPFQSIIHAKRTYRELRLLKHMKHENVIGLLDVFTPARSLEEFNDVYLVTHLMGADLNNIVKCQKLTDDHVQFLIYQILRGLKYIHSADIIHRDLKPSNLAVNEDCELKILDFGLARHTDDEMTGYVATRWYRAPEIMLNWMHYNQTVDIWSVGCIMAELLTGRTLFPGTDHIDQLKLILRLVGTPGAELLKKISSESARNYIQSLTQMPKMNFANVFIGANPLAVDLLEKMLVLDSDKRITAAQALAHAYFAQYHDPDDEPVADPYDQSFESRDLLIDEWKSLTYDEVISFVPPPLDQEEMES
Chain of Ribosomal protein S6 kinase alpha-5 (Homo sapiens) (O75582 whole entry, looked up): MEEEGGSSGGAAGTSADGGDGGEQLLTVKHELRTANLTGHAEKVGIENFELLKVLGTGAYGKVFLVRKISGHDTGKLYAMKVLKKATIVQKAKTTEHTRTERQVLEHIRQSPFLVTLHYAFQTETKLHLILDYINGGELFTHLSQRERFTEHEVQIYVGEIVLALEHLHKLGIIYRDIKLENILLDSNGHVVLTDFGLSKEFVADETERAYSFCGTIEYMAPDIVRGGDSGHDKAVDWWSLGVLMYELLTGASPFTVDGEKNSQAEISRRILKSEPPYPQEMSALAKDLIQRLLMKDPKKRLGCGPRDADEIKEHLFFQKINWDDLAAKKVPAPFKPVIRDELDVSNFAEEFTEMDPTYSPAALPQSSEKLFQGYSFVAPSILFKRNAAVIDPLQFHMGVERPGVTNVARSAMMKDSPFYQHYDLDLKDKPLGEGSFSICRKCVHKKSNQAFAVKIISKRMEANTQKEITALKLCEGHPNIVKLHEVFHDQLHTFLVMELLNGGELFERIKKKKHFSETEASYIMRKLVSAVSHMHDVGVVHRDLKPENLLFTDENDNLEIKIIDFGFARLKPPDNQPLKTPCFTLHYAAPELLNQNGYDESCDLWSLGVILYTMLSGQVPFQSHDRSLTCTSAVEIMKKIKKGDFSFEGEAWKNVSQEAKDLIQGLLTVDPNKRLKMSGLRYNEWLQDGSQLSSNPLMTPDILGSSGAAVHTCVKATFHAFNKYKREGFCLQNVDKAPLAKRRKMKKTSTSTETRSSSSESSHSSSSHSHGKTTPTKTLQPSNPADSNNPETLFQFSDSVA
Chain of RAC-alpha serine/threonine-protein kinase (Homo sapiens) (P31749 whole entry): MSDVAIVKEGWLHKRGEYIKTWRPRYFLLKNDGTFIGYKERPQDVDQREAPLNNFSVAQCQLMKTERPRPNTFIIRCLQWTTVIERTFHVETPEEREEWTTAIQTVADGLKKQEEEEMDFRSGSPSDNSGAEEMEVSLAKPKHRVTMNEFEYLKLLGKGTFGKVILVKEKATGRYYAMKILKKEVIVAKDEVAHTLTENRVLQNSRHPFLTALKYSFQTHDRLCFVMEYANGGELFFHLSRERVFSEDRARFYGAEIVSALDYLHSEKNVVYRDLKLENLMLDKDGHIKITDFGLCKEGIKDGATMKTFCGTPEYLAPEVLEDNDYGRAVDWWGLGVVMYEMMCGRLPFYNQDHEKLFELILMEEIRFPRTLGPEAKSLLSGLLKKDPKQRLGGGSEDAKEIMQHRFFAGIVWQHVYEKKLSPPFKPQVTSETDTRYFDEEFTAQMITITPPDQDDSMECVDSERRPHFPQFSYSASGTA
Chain of Proto-oncogene tyrosine-protein kinase Src (P12931 2-536 limits assumed): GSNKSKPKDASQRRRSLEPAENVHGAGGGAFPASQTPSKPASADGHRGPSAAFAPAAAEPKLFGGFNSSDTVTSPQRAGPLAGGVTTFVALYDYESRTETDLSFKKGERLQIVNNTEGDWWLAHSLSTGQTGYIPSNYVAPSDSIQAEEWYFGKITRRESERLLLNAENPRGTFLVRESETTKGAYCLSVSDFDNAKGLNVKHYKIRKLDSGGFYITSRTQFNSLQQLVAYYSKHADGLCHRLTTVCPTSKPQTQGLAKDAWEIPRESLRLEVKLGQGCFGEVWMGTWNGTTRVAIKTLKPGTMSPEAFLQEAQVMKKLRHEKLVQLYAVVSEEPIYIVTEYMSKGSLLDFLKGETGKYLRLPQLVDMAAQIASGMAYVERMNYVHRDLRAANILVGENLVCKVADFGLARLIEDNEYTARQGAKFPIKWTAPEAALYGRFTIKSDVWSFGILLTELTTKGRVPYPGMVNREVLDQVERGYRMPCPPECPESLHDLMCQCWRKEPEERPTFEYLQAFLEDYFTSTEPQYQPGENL
Chain of Glycogen synthase kinase-3 beta (Homo sapiens) (P49841 whole entry, looked up): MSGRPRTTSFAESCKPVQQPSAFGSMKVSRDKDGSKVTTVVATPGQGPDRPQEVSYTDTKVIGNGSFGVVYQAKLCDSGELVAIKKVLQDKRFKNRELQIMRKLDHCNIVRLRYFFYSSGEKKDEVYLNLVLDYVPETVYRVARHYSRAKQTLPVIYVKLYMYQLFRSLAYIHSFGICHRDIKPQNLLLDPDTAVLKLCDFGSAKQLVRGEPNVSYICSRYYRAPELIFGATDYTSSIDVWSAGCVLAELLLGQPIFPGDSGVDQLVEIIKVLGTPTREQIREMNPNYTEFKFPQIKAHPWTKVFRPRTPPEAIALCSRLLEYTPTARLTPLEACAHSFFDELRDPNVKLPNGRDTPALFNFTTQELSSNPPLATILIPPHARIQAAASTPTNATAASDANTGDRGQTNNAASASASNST

SMILES | inhibition [2] | inhibition [3] | inhibition [5] | inhibition [6] | inhibition [7] | inhibition [8] | inhibition [9] | inhibition [10] | inhibition [11] | inhibition [12] | inhibition [13] | inhibition [14] | inhibition [15] | inhibition [16] | inhibition [17] | inhibition [18] | inhibition [19] | inhibition [20] | inhibition [21] | inhibition [22] | further results
Cc1[nH]c(=O)c2c(N)nn(C)c2c1-c1ccccc1 | – | – | – | – | – | – | – | – | – | – | – | – | – | – | – | – | – | – | – | – | solubility [1]: 2 µg/mL (≈ 7.86 µM)
CC(C)(C)c1cc2[nH]nc(N)c2c(=O)[nH]1 | 39% | 34% | 22% | 1% | 12% | 12% | 14% | 48% | 40% | 21% | 40% | 58% | 41% | 4% | 75% | 4% | 14% | 3% | 3% | 65% | inhibition [4]: -9%
Nc1n[nH]c2cc(CC3CCNCC3)[nH]c(=O)c12 | 35% | 5% | 11% | 3% | 4% | 16% | 7% | -3% | -1% | 7% | 4% | 4% | 4% | -2% | 71% | 6% | 1% | 3% | 13% | 62% | inhibition [23]: -6%
Cc1cc2nn(-c3ccccc3)c(N)c2c(N2CCCCC2)n1 | 7% | 10% | 4% | 10% | 4% | -1% | 7% | 7% | 8% | 4% | 12% | 7% | 7% | 6% | 2% | -7% | -2% | 10% | 1% | 10% | inhibition [23]: 5%
Cc1cc2c(c(N)nn2C)c(N2CCOCC2)n1 | -2% | 17% | 1% | 5% | 4% | -5% | 15% | 9% | 17% | 3% | 10% | 7% | 8% | -1% | -2% | 12% | 3% | 2% | -8% | 4% | inhibition [23]: -4%
Cc1cc2c(cn1)c(N)nn2C | -2% | 3% | 1% | 9% | 6% | 10% | 2% | 2% | 1% | 3% | 4% | 3% | 6% | 2% | 1% | -2% | -3% | 2% | 0% | -2% | inhibition [23]: -3%
COCCNc1nc(C)cc2nn(-c3ccccc3)c(N)c12 | 3% | 32% | 2% | 2% | 3% | 0% | 4% | -3% | 6% | 4% | 0% | 2% | 10% | -1% | 1% | 2% | 1% | 3% | 3% | 3% | inhibition [23]: -1%
